# Experimental data gathered from unrelated publications.
# Compare with care: the assays were run in different laboratories.
# PTGS2: Prostaglandin G/H synthase 2 (PTGS2, Homo sapiens, UniProt P35354)
# CHRM3: Muscarinic acetylcholine receptor M3 (CHRM3, Homo sapiens, UniProt P20309)
# TMEM97: Sigma intracellular receptor 2 (TMEM97, Homo sapiens, UniProt Q5BJF2)
Structure (SMILES),target,assay,conditions,measurement,value
CN1C(=O)C(=Cc2cn(-c3nc(N4CCCC4)nc(N4CCOCC4)n3)c3ccccc23)C(=O)N(C)C1=O,PTGS2,"enzyme activity, inhibitor",,IC50,6 µM
Clc1cccc(N2CCNCC2)c1Cl,CHRM3,"ligand displacement, radioligand",cell membranes,Ki,25.1 µM
C[C@@H]1NC(=O)[C@H](CC(N)=O)NC(=O)[C@H](Cc2ccccc2)NC(=O)[C@@H]2Cc3ccccc3CN2C(=O)[C@H](CCCNC(=N)N)NC(=O)[C@@H]2CCCN2C(=O)[C@H]2CCCN2C(=O)[C@H](Cc2ccccc2)NC1=O,"Melanocyte-stimulating hormone receptor (Mc1r, Mus musculus, UniProt Q01727)","reporter gene, agonist",,EC50,> 100 µM
CN[C@@H](C)[C@@H](O)c1ccccc1,TMEM97,"ligand displacement, radioligand",,Ki,> 10 µM
CN1C(=O)C(=Cc2cn(-c3nc(Cl)nc(N4CCOCC4)n3)c3ccccc23)C(=O)N(C)C1=O,PTGS2,"enzyme activity, inhibitor",,IC50,0.1 µM
CN1CC[C@@]23CCCC[C@@H]2[C@@H]1Cc1ccc(O)cc13,TMEM97,"ligand displacement, radioligand",,Ki,2.94 µM
CCCCCCCCCCCCNCCCc1ccc([N+](=O)[O-])cc1,CHRM3,"ligand displacement, radioligand",,Ki,3.3 µM
O=c1[nH]c2ccccc2n1CCCN1CCC(n2c(=O)[nH]c3cc(Cl)ccc32)CC1,"Alpha-1D adrenergic receptor (ADRA1D, Homo sapiens, UniProt P25100)",cell-free assay,,Ki,0.71 µM
